# From ChEMBL document CHEMBL5620402, “Development of submicromolar 17β-HSD10 inhibitors and their in vitro and in vivo evaluation” (Eur J Med Chem, 2023)
# Legend:
# [1] = Aqueous solubility, logS of the compound at pH 7.4 phosphate buffer by nephelometry assay; assay type: physicochemical
# Outline: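 Nephelometry of compound suspensions in phosphate buffer pH 7.4. Stock was 160 μg/mL, sonicated and auto-diluted over 0–160 μg/mL, with higher stocks (640 μg/mL, 2.54 mg/mL) used if needed. Wells were shaken 30 s and laser-scanned. Solubility was derived by segmental linear regression.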
# [2] = biological target: T1, 3-hydroxyacyl-CoA dehydrogenase type-2 (Homo sapiens, UniProt Q99714); test: Inhibition of recombinant 17beta-HSD10 (unknown origin) expressed in Escherichia coli BL21 (DE3) assessed as residual activity using acetoacetyl-CoA as substrate by SAAC method
# T1 sequence (Q99714 whole entry): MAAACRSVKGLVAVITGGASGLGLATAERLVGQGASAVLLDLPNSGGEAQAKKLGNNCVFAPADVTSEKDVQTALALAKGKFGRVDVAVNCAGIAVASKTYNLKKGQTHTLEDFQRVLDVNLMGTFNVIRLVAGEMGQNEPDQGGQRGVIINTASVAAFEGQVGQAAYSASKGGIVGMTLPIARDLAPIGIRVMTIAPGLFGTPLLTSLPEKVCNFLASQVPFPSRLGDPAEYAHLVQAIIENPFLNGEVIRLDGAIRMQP
# Outline: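 Recombinant 17β-HSD10 from E. coli BL21(DE3), 0.15 μg, was mixed with 320 μmol/L NADH in 10 mM Tris-HCl pH 7.4 buffer (150 mM NaCl, 1 mM DTT, 0.001% Tween 20, 0.01% BSA). It was preincubated 5 min at 37 °C with inhibitor, then 320 μmol/L acetoacetyl-CoA was added. A340 was followed for 5 min. IC50 came from non-linear regression of ≥3 independent runs in triplicate; Ki was calculated from IC50 per Cer et al.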
# [3] = Inhibition of complex I linked mitochondrial respiration in isolated pig brain mitochondria by O2k respirometry; set-up: species or system Sus scrofa
# Outline: (§1)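 Respirometry (Oxygraph-2k) of purified pig brain cortex mitochondria in state 3. Substrates were malate + pyruvate + ADP (Complex I) or ADP + rotenone + succinate (Complex II). One chamber was titrated with compound (10–20 concentrations, final 1.25–500 μM) and the other with DMSO; rates were expressed relative to DMSO. IC50 came from four-parameter logistic fits.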
# [4] = biological target: T2, Amine oxidase [flavin-containing] A (Sus scrofa, UniProt Q6Q2J0); test: Inhibition of pig brain mitochondrial MAO-A using [3H]5-HT as substrate incubated for 60 mins by liquid scintillation counting analysis; assay type: mitochondria, Mitochondria
# T2 sequence (Q6Q2J0 whole entry): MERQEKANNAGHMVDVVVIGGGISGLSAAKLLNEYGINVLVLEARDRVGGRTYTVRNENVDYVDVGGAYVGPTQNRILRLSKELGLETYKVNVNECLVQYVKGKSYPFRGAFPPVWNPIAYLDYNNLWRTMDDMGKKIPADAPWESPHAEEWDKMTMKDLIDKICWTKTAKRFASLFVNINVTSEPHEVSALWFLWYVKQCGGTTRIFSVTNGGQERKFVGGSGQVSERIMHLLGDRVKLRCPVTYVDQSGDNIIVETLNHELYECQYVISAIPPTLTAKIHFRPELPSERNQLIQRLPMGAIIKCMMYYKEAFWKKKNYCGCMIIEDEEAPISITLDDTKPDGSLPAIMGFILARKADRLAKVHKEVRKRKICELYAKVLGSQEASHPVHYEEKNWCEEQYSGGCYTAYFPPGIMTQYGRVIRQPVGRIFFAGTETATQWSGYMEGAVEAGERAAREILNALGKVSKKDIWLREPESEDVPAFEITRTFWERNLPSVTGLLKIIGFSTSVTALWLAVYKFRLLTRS
# Outline: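 Pig brain mitochondria were preincubated with drug at 5–7 concentrations (1–1000 μM) for 60 min at 37 °C. Radiolabelled substrate was then added: [3H]5-HT for MAO-A (20 min) or [14C]PEA for MAO-B (1 min). The aldehyde product was counted by liquid scintillation. IC50 came from four-parameter logistic fits; mean ± SE of ≥2 runs.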
# [5] = organism: Sus scrofa; test: Inhibition of pig brain mitochondrial Complex I assessed as rotenone-sensitive rate of the NADH oxidation by measuring activity by spectrophotometric ally method (reference value: 100 + /- 3.3%); set-up: scale not given: the % may be the effect or the level left; conditions: Mitochondria
# Outline: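 Sonicated pig brain mitochondria (1 mg/mL protein) were held in 25 mM KH2PO4, 5 mM MgCl2 pH 7.2 with 2 mM KCN. They were incubated with 50 μM drug for 30 min at 30 °C. The reaction was started with coenzyme Q10 and NADH (100 μM each), and A340 was read for 5 min. The rotenone (10 μM)-insensitive background was subtracted. At least three measurements.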
# [6] = biological target: T3, 3-hydroxyacyl-CoA dehydrogenase type-2 (Homo sapiens) (UniProt Q99714); test: Inhibition of recombinant 17beta-HSD10 (unknown origin) expressed in Escherichia coli BL21 (DE3) assessed as residual activity at 10 uM using acetoacetyl-CoA as substrate by SAAC method relative to control
# T3 sequence (whole entry): T1 sequence (Q99714 whole entry)
# Outline: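 Recombinant 17β-HSD10 from E. coli BL21(DE3), 0.15 μg, was mixed with 320 μmol/L NADH in Tris-HCl pH 7.4 assay buffer. It was preincubated 5 min at 37 °C with 1 or 10 μM inhibitor or vehicle, then 320 μmol/L acetoacetyl-CoA was added. A340 was followed for 5 min. Residual activity is % of control, triplicate mean ± SD, with t-test versus control.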
# [7] = Dissociation constant, pKa of compound using buffers of given pH (range from 3.0 to 11.5) by UV-VIS spectrophotometry; assay type: physicochemical
# Outline: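 Compound (10 μL of 1 mg/mL) was put into 490 μL of buffers spanning pH 3.0–11.5 in 0.5-unit steps. UV spectra were scanned at 200–400 nm and 20 °C. pKa was fitted from the sigmoidal absorbance of the dissociated form versus pH.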
# [8] = system: SH-SY5Y; test: Cytotoxicity against human SH-SY5Y cells assessed as change in ATP level at 1 uM measured after 48 hrs by CellTiter-Glo assay; assay type: toxicity, cell-based
# Outline: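 HEK293 or SH-SY5Y cells in DMEM with 10% FBS, 2 mM glutamine and NEAA were seeded at 7,500 cells per well and grown 24 h. They were then exposed to 1 or 10 μM compound (final 1% DMSO) for 48 h. ATP was read by CellTiter-Glo luminescence after CellTox Green, normalised to 1% DMSO and 100 μM valinomycin controls. At least two experiments in tetraplicate.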
# [9] = Inhibition of complex II linked mitochondrial respiration in isolated pig brain mitochondria by O2k respirometry; set-up: species or system Sus scrofa; outline: as §1
SMILES,logS0 [1],IC50 [2] [µM],Ki [2] [µM],IC50 [3] [µM],IC50 ([4]; read-out: IC50) [µM],Activity [5] [%],Activity [6] [%],pKa [7],Activity [8],IC50 [9] [µM],IC50 [4]
O=C(Nc1ccc(O)c(Cl)c1)Nc1nc2ccc(C(=O)O)cc2s1,-4.36,0.31,0.23,93,85,87.7,17.5,9.75,Non-Toxic,260,–
COc1ccc2nc(NC(=O)Nc3ccc(O)c(C(F)(F)F)c3)sc2c1,-4.48,0.57,0.44,28,79,5.3,13,11.2,–,98,–
CC(=O)Nc1ccc2nc(NC(=O)Nc3ccc(O)c(Cl)c3)sc2c1,-4.55,0.34,0.25,36.4,5.8,24.3,22,9.83,Non-Toxic,27,–
NC(=O)c1ccc2nc(NC(=O)Nc3ccc(O)c(Cl)c3)sc2c1,-4.78,0.84,0.65,88,–,25.2,38.3,9.35,Non-Toxic,–,Not Active
